Sampled rows, rich in hits. Any-hit rate of the full collection: about 4.8%.
GPR7 antag – antagonists of human GPR7 (neuropeptides B/W receptor 1); GPR7-expressing cells, fluorescence antagonist assay; inhibition, % at 4.4 µM; 290,000 compounds, 1.1% hits; in the data active means inhibition above about 16%, passing the limit was not always enough;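 further: cells stimulated with the agonist NPW; 0% = agonist with vehicle and 100% = vehicle without agonist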
Target sequence (P48145 whole entry, looked up): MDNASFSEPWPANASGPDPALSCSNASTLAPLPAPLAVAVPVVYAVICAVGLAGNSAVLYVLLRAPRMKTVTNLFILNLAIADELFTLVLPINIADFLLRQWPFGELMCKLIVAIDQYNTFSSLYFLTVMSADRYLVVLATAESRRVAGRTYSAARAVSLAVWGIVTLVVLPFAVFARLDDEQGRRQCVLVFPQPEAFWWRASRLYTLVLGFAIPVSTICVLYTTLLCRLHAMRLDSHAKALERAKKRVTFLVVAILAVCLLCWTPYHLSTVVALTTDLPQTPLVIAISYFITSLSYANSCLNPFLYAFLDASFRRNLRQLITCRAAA
HSF1 inhib – HSF1 inhibition; NIH3T3-HGL HSE-luciferase, MG132-induced, luminescence 8 h; active compounds read low; activity change, negative = inhibition, % at 7.5 µM (by protocol); 300,000 compounds, 0.77% hits;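 active means more than half of replicate wells show activity change below -50%, luminescence cut by over half; inconclusive means some wells, but at most half, below -50%; inactive means no replicate well below -50%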;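 further: luciferase reports HSF-1 transcriptional activity via heat shock element; 0% = median of DMSO wells and -100% = zero luminescence signal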
697 NFkB inh – inhibitors of the PMA/ionomycin-induced NF-kB reporter in 697 B cells. 697 B-cell NF-kB luciferase reporter, 16 h. inhibition, % at 4 µM. 330,000 compounds, 0.33% hits. AID 435022; in the data active means inhibition above about 35%
T cruzi inh – T. cruzi replication inhibition. 300,000 compounds, 1.4% hits. T. cruzi beta-gal in NIH3T3, luminescence, 90 h. inhibition, % (no concentration beside the values). AID 1885;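 active means mean inhibition across valid replicates above about 55%, limit read from the data; inconclusive means mean below that limit but half or more replicates reach it; inactive means mean below it, under half of replicates reach it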;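 further: signal also drops with host cell toxicity which is not excluded here; 0% = plate median of DMSO wells and 100% = zero luminescence signal; higher percent means less beta-gal luminescence so fewer parasites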
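Assay system: NIH/3T3 host cells with β-galactosidase reporter T. cruzi; input: 5,000 host fibroblasts per well; compound: single 50 nL compound addition per well in DMSO; timing: ≥90 h infection period, 3 h prior cell attachment; measured by: GalScreen β-gal luminescence, detergent lysis, 60 min; evaluation: percent inhibition of parasite-derived β-gal signal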
Jurkat NFkB inh – lowers PMA/ionomycin-induced NF-kB signal in Jurkat cells. 330,000 compounds, 0.53% hits. AID 435003. inhibition, % at 4 µM. PMA/ionomycin-induced NF-kB luciferase reporter, luminescence; in the data active means inhibition above about 50%
HSF-1 act – increases HSF-1 driven luciferase reporter signal; NIH3T3-HGL HSF-1 luciferase reporter, MG132, 8 h; 100% = twice DMSO control signal; activation, % at 9 µM; 300,000 compounds, 1.7% hits;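 active means mean replicate activation of at least 50% with a set share of replicates each reaching 50%; inconclusive means only one of those two conditions met; inactive means mean below 50% and too few replicates reaching it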;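 further: 0% = median of the neutral control wells and 100% = twice that signal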
697 NFkB conf – inhibitors of the PMA/ionomycin-induced NF-kB reporter in 697 B cells, retest | shares compounds with 697 NFkB inh | 697 B-cell NF-kB luciferase, 16 h | inhibition, % at 4 µM | 2,000 compounds, 35% hits; in the data active means inhibition mostly above about 28%, no sharp cut-off; inactive means mostly below about 22%
Active calls of the source: *; i = inactive; u = inconclusive; x = no result given.

SMILES | GPR7 antag | HSF1 inhib | 697 NFkB inh | T cruzi inh | Jurkat NFkB inh | HSF-1 act | 697 NFkB conf
COc1ccc(/C=C(\C#N)C(=O)OCC(=O)NCc2ccc(Cl)cc2)cc1 | -1.8 | -0.4 | 10.2 | 3.2 | 1.7 | -1.2 | x
COc1ccc(NS(=O)(=O)c2cc(NC(=O)C3CC3)ccc2N2CCCCC2)cc1 | -6.7 | 8.3 | 33.0 | 38.6 | 10.3 | 33.2 | x
O=C(NCCCn1ccnc1)C1CCN(S(=O)(=O)c2ccc(F)cc2)CC1 | -7.5 | -1.1 | -17.9 | -3.3 | -9.2 | -7.6 | x
O=C(/C=C\Nc1ccc2c(c1)OCO2)c1cccs1 | -1.1 | 6.7 | -3.7 | -20.4 | -144.1 | 19.8 | x
Cc1ccccc1C(=O)Nc1ccnn1C1CCN(Cc2cccnc2)CC1 | -8.0 | 2.3 | 4.5 | -9.5 | 12.7 | -3.2 | x
CC(=O)Nc1sc2c(c1C(c1ccc(F)cc1)N1CCOCC1)CCCC2 (stereo not given) | -2.0 | 4.7 | 36.5* | 29.2 | -5.5 | -0.7 | -18.9
COCCCNC(=O)COc1ccc(-c2nccc(-c3ccccn3)n2)cc1 | 19.0 | -20.0 | 53.4* | 7.8 | 3.0 | -33.2 | 62.6*
CC(=O)c1ccc(N2CCN(c3ccnc4cc(Cl)ccc34)CC2)cc1 | 6.8 | -14.6 | 41.5* | -18.8 | 40.4 | -10.7 | 1.5
CCOc1cc(/C=N/NC(=O)c2ccc(NC(=O)C3CC3)cc2)ccc1O | -9.7 | -7.0 | 38.5* | -1.0 | 22.0 | -11.5 | 19.3
Cc1noc(COc2ccccc2OCC(N)=O)c1Cl | 20.0 | -11.4 | 37.5* | -19.6 | -3.2 | 1.0 | 25.5
COc1ccc(S(=O)(=O)Nc2ccc(N(C)C(C)=O)cc2)cc1 | -6.5 | -12.5 | 36.6* | -21.4 | 2.5 | -4.1 | 18.6
COc1ccc(CNC(=O)c2c(C)nc3ccccn23)cc1 | -3.4 | 1.2 | -5.4 | -4.2 | 15.0 | 5.2 | x
CC(C)N(c1ccccc1)c1ccc(NC(=O)CCl)cc1 | 3.0 | u | 35.5* | 79.7* | 24.1 | -25.3 | 11.0
COC(=O)Cn1c(=O)n(CCc2ccccc2)c(=O)c2c3c(sc21)CCCC3 | -8.7 | 3.6 | 15.6 | 45.8 | 10.6 | -8.1 | x
Cc1ccc(-n2nc3c(=O)n(CCCC(=O)NCc4ccc(F)cc4)nc(C)c3c2C)cc1 | -19.2 | 5.2 | 39.1* | 2.9 | 20.6 | 10.9 | 5.0
Cc1c(CN(C)C)c2c(n1Cc1ccccc1)C(=O)c1ccccc1-2 | -3.6 | -7.6 | -10.3 | 10.7 | -28.2 | -4.0 | x
COc1ccc(CN(C)Cc2ccccc2)c(OC)c1OC | -2.3 | -7.9 | 4.4 | 8.8 | -2.8 | -10.0 | x
Cc1ccc2nc(NS(=O)(=O)c3cn(C)nc3C)sc2c1 | -13.9 | -0.1 | 12.8 | -13.7 | -2.5 | -17.3 | x
CCOc1ccc(-c2cc(CCCC(=O)NCc3ccc(C)cc3)no2)cc1 | 3.9 | -6.9 | 48.3* | 5.8 | -7.0 | 1.6 | 36.8*
N#Cc1ccccc1COc1ccc(/C=C/C(=O)O)cc1 | 3.7 | -17.5 | 38.5* | -10.6 | 13.7 | -14.7 | 38.4*
CN1CCN(S(=O)(=O)c2cccc(C(=O)N(c3ccccn3)C3CCCCC3)c2)CC1 | -7.2 | -1.7 | -15.6 | -3.9 | -8.9 | -21.7 | x
COC(=O)c1cc(C(=O)c2ccc(Cl)cc2)n2c(=O)/c(=C\N(C)C)sc12 | 1.7 | -2.9 | 41.3* | 24.0 | 7.6 | -3.7 | 10.7
Cc1ccc(-c2nn3c(C)nnc3c3ccccc23)cc1S(=O)(=O)NCc1ccco1 | -10.8 | 25.3 | 42.6* | 17.6 | 0.1 | 21.6 | 43.3*
COc1cccc(CNc2ccc([N+](=O)[O-])c(NCC(=O)O)n2)c1 | -8.8 | -3.9 | 8.5 | -22.6 | -1.8 | -0.8 | x
Cc1ccc(-c2csc3ncnc(Nc4ccc(C(=O)O)cc4)c23)cc1 | -9.4 | -3.3 | 36.2* | 20.1 | 10.4 | -7.2 | 15.8
SMILES | GPR7 antag | HSF1 inhib | 697 NFkB inh | T cruzi inh | Jurkat NFkB inh | HSF-1 act | 697 NFkB conf
Cn1c(=O)c2c(nc(Br)n2Cc2nnc(N)s2)n(C)c1=O | -7.6 | -4.6 | 14.2 | -11.6 | 3.5 | -13.8 | x
O=C1CC(c2ccc3c(c2)OCCO3)Oc2ccc([N+](=O)[O-])cc21 (stereo not given) | -9.8 | -46.8 | -256.2 | -8.8 | -130.3 | -53.0 | -228.2
CC(=O)NS(=O)(=O)c1ccc(NC(=O)c2cccc3ccccc23)cc1 | x | -5.5 | 2.5 | 18.8 | 5.5 | -8.3 | x
Cc1c(CCC(=O)NCCCn2ccnc2)c(=O)oc2c(C)c3oc4c(c3cc12)CCCC4 | -0.5 | -31.0 | 38.1* | 29.0 | 17.9 | -36.5 | 22.6*
Cc1c(/C=N/NC(=O)c2cccs2)c2ccccc2n1Cc1ccccc1Cl | -7.8 | 13.7 | i | 6.5 | -45.8 | 15.3 | 3.5
Cc1ccc(C(=O)Nc2ccc3c(c2)OCO3)cc1 | -8.2 | 8.5 | -225.6 | 12.3 | -79.8 | 24.5 | x
Cc1cc(C)cc(NC(=O)/C(C#N)=C/c2cn(CC(=O)NCc3ccco3)c3ccccc23)c1 | -4.2 | -6.6 | 41.0* | -34.0 | 1.8 | -7.8 | -9.4
CCSC1=C(C#N)C(c2ccc(Cl)cc2)C2=C(CCCC2=O)N1 (stereo not given) | 2.4 | -7.0 | 35.2* | 4.6 | 3.8 | -10.1 | 13.4
Cc1ccsc1/C=N/NC(=O)CO | -6.4 | -6.8 | -0.7 | -8.0 | 14.5 | 5.7 | x
O=C(O)C1=CC[C@@H](c2ccc(Cl)cc2)N(S(=O)(=O)c2ccc(Cl)cc2)C1 | x | x | 19.9 | x | 9.7 | x | x
COc1ccc(-c2noc(N3CCC(C(=O)Nc4cccc(OC)c4)CC3)n2)cc1 | -13.4 | -2.9 | 42.3* | 5.0 | 20.0 | -9.4 | 34.5*
CCOc1ccc(-c2nc(CSCC(=O)NCc3ccco3)c(C)o2)cc1 | 0.8 | -72.1* | 98.7* | -19.1 | 40.2 | -74.0 | 98.7*
O=C(CCCn1c(=O)c2ccccc2n(Cc2cccc(F)c2)c1=O)NC1CCN(Cc2ccccc2)CC1 | -8.4 | -3.8 | -8.1 | 30.5 | 4.6 | 0.7 | x
O=C(c1ccc2c(=O)n(-c3ccccc3)c(=S)[nH]c2c1)N1CCCCC1 | -7.0 | -3.3 | 38.2* | 25.8 | 7.3 | -3.4 | -28.4
CCOc1ccc(-c2cc(CCCC(=O)NCc3ccco3)no2)cc1 | 14.6 | -26.0 | 57.3* | -4.0 | -20.0 | -40.8 | 46.0*
O=C(CSc1nnc(-c2ccccc2)o1)Nc1ccccc1F | -0.9 | 3.9 | -158.9 | -5.3 | -33.4 | 17.2 | x
CCCN(CCC)C(C)C(=O)NCC1(c2ccccc2)CCCC1 (stereo not given) | -4.5 | 6.4 | 13.6 | 17.0 | 1.3 | 4.3 | x
CCN(CC)c1ccc2cc(NC(=O)CCC(=O)O)c(=O)oc2c1 | -3.8 | 2.0 | 80.2* | -18.2 | 20.6 | 19.6 | 72.3*
CCOC(=O)c1cc(CC)sc1N1C(=O)CC(Sc2ccccc2C(=O)O)C1=O (stereo not given) | -5.8 | 37.8 | 9.4 | -49.2 | 8.0 | 40.4 | x
COc1ccccc1NC(=O)N1CCN(c2ccc3nnc(-c4ccc(F)cc4)n3n2)CC1 | -19.3 | -4.7 | 35.1* | 42.5 | 7.5 | -10.8 | 9.2
Cc1cc(C)nc(Sc2ccc([N+](=O)[O-])cc2[N+](=O)[O-])n1 | -0.2 | 45.3 | 40.7* | 13.1 | -14.1 | 65.9* | 29.3*

Source: PubChem BioAssay
